Measured values from article PMC3634367 (Biochemistry, 2011).
Blank lines part the entries; values can stand above or below the molecule they belong to. Non-standard residues stand in square brackets, D forms with d. Residues, ends and D or L forms follow the SMILES beside them. pT = C[C@@H](OP(=O)(O)O)[C@H](N)C(=O)O; pS = N[C@@H](COP(=O)(O)O)C(=O)O

Key:
[1] = target: T1, tr-arr2_1-382 (truncated human arrestin-2 mutant) (Homo sapiens, UniProt P49407); experiment: Isothermal titration calorimetry; format: binding
Procedure, shortened: (§1)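 Untagged protein from E. coli BL21, purified by ammonium sulfate precipitation, heparin affinity and size exclusion. ITC at 283K in 10 mM NaH2PO4 pH 7.0, 100 mM NaCl: cell arrestin-2 0.01 mM, syringe test peptide 0.5 mM. 13 injections of 15 ul, 210 s apart, up to 2-fold peptide excess. Peptide dilution heats into buffer run as control. Isotherms fitted to one-site, 1:1 model.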

[2] = target: T2, wt-arr2_1-418 (full-length human arrestin-2) (Homo sapiens, UniProt P49407); experiment: Isothermal titration calorimetry; format: binding
Procedure, shortened: as §1

[3] = target: T2, wt-arr2_1-418 (full-length human arrestin-2); experiment: Transferred NOESY NMR of arrestin-peptide mixture, full-length arrestin-2; format: binding; conditions: 0.1 mM wt-arr2_1-418, 1 mM peptide (1:10), pH 6.9-7.1, 10°C, 600 MHz
[4] = target: T1, tr-arr2_1-382 (truncated human arrestin-2 mutant); experiment: Transferred NOESY NMR of arrestin-peptide mixture, truncated arrestin-2; format: binding; conditions: 0.1 mM tr-arr2_1-382, 1 mM peptide (1:10), pH 6.9-7.1, 10°C, 600 MHz
[5] = target: wild-type human arrestin-2 (wt-arr2_(1-418)) (human) (UniProt P49407); experiment: ITC
[6] = target: truncated human arrestin-2 mutant comprised of residues 1-382 (tr-arr2_(1-382)) (human) (UniProt P49407); experiment: ITC
[7] = system: arrestin-2; conditions: doubly phosphorylated Thr419-ASN439 peptide of CB1 C-terminus; cited from earlier work
[8] = ITC, 283K, 10 mM NaH2PO4 pH 7.0, 100 mM NaCl

T2 sequence (P49407 whole entry): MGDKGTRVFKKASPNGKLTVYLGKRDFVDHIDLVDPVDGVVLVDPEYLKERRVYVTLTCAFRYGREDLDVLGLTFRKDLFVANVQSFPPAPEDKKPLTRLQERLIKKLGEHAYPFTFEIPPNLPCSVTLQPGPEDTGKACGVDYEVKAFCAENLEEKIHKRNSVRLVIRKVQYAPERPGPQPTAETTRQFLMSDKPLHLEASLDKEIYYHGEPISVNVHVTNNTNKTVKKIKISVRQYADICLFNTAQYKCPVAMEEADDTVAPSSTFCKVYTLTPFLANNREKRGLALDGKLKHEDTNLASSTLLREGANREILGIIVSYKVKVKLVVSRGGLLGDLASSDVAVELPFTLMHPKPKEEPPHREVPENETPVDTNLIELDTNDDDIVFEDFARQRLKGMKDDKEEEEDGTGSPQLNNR
T1 sequence (P49407 1-382, stated change not applied): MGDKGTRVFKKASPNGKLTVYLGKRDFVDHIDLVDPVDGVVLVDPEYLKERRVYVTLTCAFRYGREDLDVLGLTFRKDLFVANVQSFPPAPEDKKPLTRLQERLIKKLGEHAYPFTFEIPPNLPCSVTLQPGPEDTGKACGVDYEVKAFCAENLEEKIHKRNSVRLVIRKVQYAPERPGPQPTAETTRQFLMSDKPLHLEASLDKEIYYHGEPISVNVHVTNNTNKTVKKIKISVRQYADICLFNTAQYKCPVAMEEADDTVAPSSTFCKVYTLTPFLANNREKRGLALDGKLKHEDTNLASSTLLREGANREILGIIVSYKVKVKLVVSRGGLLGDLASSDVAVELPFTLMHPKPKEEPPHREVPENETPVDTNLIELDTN
Chain of wild-type human arrestin-2 (wt-arr2_(1-418)) (human) (P49407 whole entry, the tested form may be a part): as the sequence (P49407 whole entry) above
Chain of truncated human arrestin-2 mutant comprised of residues 1-382 (tr-arr2_(1-382)) (human) (P49407 1-382, change not shown): as the sequence (P49407 1-382, stated change not applied) above

- Kd [1]: ~2.2 µM
- Kd [2]: ~116 µM
Molecule: CC[C@H](C)[C@H](NC(=O)[C@H](CCCCN)NC(=O)[C@@H](NC(=O)[C@@H](N)[C@@H](C)O)C(C)C)C(=O)N[C@@H](C)C(=O)N[C@@H](CCCCN)C(=O)N[C@H](C(=O)N[C@H](C(=O)N[C@@H](CCSC)C(=O)N[C@@H](COP(=O)(O)O)C(=O)N[C@H](C(=O)N[C@@H](COP(=O)(O)O)C(=O)N[C@H](C(=O)N[C@@H](CC(=O)O)C(=O)N[C@H](C(=O)N[C@@H](COP(=O)(O)O)C(=O)N[C@@H](C)C(=O)N[C@@H](CCC(=O)O)C(=O)N[C@@H](C)C(=O)N[C@@H](CC(C)C)C(=O)O)[C@@H](C)OP(=O)(O)O)[C@@H](C)O)C(C)C)[C@@H](C)OP(=O)(O)O)C(C)C [CB1^5P454-473] (H-TVKIAKV[pT]M[pS]V[pS]TD[pT][pS]AEAL-OH)

Molecule: TVKIAKVTMSVSTDTSAEAL [CB1_454-473]
- interaction by ITC [1, 8]: no indication of an interaction
- nOe change on addition of arrestin / interaction [3]: no additional peaks in the nOe spectra compared to the free peptide spectrum suggesting little or no interaction
- nOe change on addition of arrestin / interaction [4]: no additional peaks in the nOe spectra compared to the free peptide spectrum suggesting little or no interaction
- interaction by ITC [2, 8]: no indication of an interaction

- Kd [5]: 116 µM
- Kd [6]: 2.2 µM
Molecule: CB1^5P_(454-473), pentaphosphorylated peptide mimicking residues 454-473 of CB1

Molecule: doubly phosphorylated version of a peptide corresponding to residues Thr419-ASN439 of the CB1 C-terminus: doubly phosphorylated peptide corresponding to residues Thr419-ASN439 of the CB1 C-terminus, responsible for desensitization
- binding and bound conformation [7]: binds to arrestin-2 and adopts helical conformations in the vicinity of the phosphorylated residues
